Assay outcomes (PubChem)
Most compounds without a hit are left out; they make up all but 2.6% or so of the library.
SENP7 inh = SENP7 protease inhibitors, primary screen, biochemical, luminescence, uHTS | recombinant SENP7, Z-RLRGG-aminoluciferin luminescence, 40 min | inhibition, % at 5 µM | Sentrin-specific protease 7 (Homo sapiens), Q9BQF6 | 330,000 tested, 1.5% active;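 active = inhibition above about 50% at the single test dose, limit read from the data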;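 note: plate controls were DMSO with enzyme for no effect and no enzyme buffer wells for full effect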
Target sequence (Q9BQF6 706-1050 limits assumed): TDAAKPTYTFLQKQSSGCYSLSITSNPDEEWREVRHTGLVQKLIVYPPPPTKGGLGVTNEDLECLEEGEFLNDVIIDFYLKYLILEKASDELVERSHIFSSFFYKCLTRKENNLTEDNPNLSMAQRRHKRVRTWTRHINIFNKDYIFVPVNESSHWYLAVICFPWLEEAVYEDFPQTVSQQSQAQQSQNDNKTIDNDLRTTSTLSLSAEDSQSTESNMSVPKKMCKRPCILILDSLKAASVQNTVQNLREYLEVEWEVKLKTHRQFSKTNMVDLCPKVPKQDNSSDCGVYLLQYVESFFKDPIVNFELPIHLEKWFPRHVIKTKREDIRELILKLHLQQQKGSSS
SENP8 block-1 = human SENP8 protease inhibitors, primary screen, biochemical, fluorescence, Nedd8 protein substrate, uHTS; 360,000 tested, 0.64% active; AID 602440, 2012; Sentrin-specific protease 8 (Homo sapiens), Q96LD8; recombinant SENP8; inhibition, % at 20 µM; in the data active = inhibition mostly above about 40%, no sharp cut-off; inactive = mostly below about 27%
SENP6 block = SENP6 protease inhibitors, primary screen, biochemical, luminescence, uHTS; Sentrin-specific protease 6 (Homo sapiens), Q9GZR1; Recombinant SENP6 catalytic domain, aminoluciferin luminescence; inhibition, % at 10 µM; 330,000 tested, 1.8% active;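 active = inhibition above about 50% at the single tested dose, limit read from the data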;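 note: plate controls were DMSO wells with enzyme for no effect and DMSO wells lacking enzyme for full effect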
SENP8 block-2 = SENP8 protease inhibitors, primary screen, biochemical, luminescence; Sentrin-specific protease 8 (Homo sapiens), Q96LD8; purified SENP8, Z-RLRGG-aminoluciferin cleavage; inhibition, % at 10 µM; 330,000 tested, 1.2% active; in the data active = inhibition above about 50%
SENP1 FRET inh = human SENP1 catalytic domain inhibitors, primary screen, biochemical, FRET, uHTS | Sentrin-specific protease 1 (Homo sapiens), Q9P0U3 | recombinant SENP1 catalytic domain, CyPet-SUMO1-YPet FRET cleavage | inhibition, % at 10 µM | 360,000 tested, 0.21% active;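 active = inhibition at least 30% at 10 µM, raw YFP signal under a set limit, fluorescence ratio 0.5 to 1.5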;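 note: 0% = enzyme with DMSO and 100% = no enzyme wells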
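Compound: 10 µM single point, 0.5% DMSO; Test system: hSENP1 catalytic domain, recombinant; Timing: 50 min reaction at room temperature; Technique: FRET, CFP and YFP emission; Control set: no-enzyme wells low, DMSO-plus-enzyme wells high control.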
UCH37 DUB inh = inhibitors of human UCH37 deubiquitinase, primary screen, biochemical, Ub-AMC cleavage, fluorescence; AID 588478, 2011; purified proteasome/UCH37; 330,000 tested, 0.33% active; inhibition, % (test concentration not listed);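 active = mean inhibition over replicate wells above about 20%, limit read from the data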;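 note: 0% = compound-free wells with enzyme and 100% = wells lacking proteasome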
Target sequence (Q9Y5K5 whole entry, looked up): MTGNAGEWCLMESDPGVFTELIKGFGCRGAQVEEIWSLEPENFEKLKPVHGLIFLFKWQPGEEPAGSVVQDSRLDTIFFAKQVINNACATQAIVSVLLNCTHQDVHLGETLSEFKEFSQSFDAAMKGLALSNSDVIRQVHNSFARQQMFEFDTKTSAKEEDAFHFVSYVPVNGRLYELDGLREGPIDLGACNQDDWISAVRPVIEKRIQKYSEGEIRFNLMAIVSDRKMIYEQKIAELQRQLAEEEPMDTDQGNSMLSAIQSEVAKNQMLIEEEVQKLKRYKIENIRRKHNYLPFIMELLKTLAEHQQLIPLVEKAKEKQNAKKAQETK
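Test system – human UCH37 enzyme supplied as purified proteasome complex · Incubation – 30 min preincubation with enzyme, 25 min cleavage at room temperature · Detection – AMC fluorescence from Ub-AMC cleavage, excitation 355 nm, emission 460 nm · Benchmarks – no-proteasome wells (full inhibition) and compound-free wells (no inhibition)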
SENP8 conf = SENP8 protease inhibitors, retest, confirmation, biochemical, luminescence, single concentration | shares compounds with SENP7 inh | Recombinant SENP8, Z-RLRGG-aminoluciferin luminescence, 60 min | inhibition, % at 12.5 µM | 6,200 tested, 40% active | AID 488912, 2010;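 active = mean inhibition across replicates above about 50%, limit read from the data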
SENP6 conf = SENP6 protease inhibitors, confirmation, biochemical, luminescence, single concentration. inhibition, % at 12.5 µM. 6,200 tested, 58% active. recombinant SENP6, Z-RLRGG-aminoluciferin luminescence. shares compounds with SENP7 inh. AID 488915, 2010
SENP7 conf = SENP7 protease inhibitors, retest, confirmation, biochemical, luminescence, single concentration | shares compounds with SENP7 inh | recombinant SENP7, Z-RLRGG-aminoluciferin luminescence, 40 min | inhibition, % at 12.5 µM | 6,200 tested, 69% active | AID 488917, 2010
Casp3 select = caspase-3 protease inhibitors, confirmation, selectivity assay for SENP inhibitor project, biochemical, single concentration; shares compounds with SENP7 inh; purified caspase-3, Z-DEVD-aminoluciferin luminescence, 60 min; inhibition, % at 12.5 µM; 6,200 tested, 60% active; AID 488918, 2010;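 active = mean inhibition above about 50%, limit read from the data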;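 note: plate controls were enzyme with DMSO for no effect and wells without caspase-3 for full effect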
SENP luc ctr = luminescence interference (SENP counter-screen). 6,200 tested, 39% active. shares compounds with SENP7 inh. Pre-incubated SENP8/Z-RLRGG-aminoluciferin, luciferase luminescence interference. inhibition, % at 12.5 µM;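 active = mean inhibition above about 50% when retested at one dose, limit read from the data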;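 note: plate controls were DMSO wells with completed reaction for no effect and substrate without enzyme for full effect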
Numbers without * were called inactive; i = inactive; x = no result given.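 Rule for the calls, unless noted: active = mean inhibition above about 50% in the one-dose retest (limit read from the data); inactive = the rest.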

SMILES | SENP7 inh | SENP8 block-1 | SENP6 block | SENP8 block-2 | SENP1 FRET inh | UCH37 DUB inh | SENP8 conf | SENP6 conf | SENP7 conf | Casp3 select | SENP luc ctr
c1ccc(-c2ccc(-c3ccncn3)cc2)cc1 | 84.5* | -98.7 | 61.1* | 51.3* | -1.8 | -20.0 | 5.7 | 15.6 | 32.3 | 25.9 | 11.4
O=C(NC1=NCCS1)c1csc2ccccc12 | 72.6* | -0.7 | 80.7* | 60.3* | 1.0 | 4.3 | 4.2 | 68.5* | 89.4* | 77.9* | 73.6*
COc1ccc(Br)cc1C=Nn1c(-c2ccccc2)n[nH]c1=S | x | x | x | x | x | 3.6 | x | x | x | x | x
O=C(NN=Cc1cccc(F)c1)c1ccc(Cn2cc(Br)c([N+](=O)[O-])n2)o1 | x | x | x | x | x | 0.8 | x | x | x | x | x
CS(=O)(=O)c1cccc(C(=O)Nc2cccc(-c3nc4ccccc4[nH]3)c2)c1 | 96.4* | -0.5 | 96.2* | 91.0* | 0.7 | 4.3 | 96.4* | 97.1* | 102.2* | 47.6 | 96.2*
Cn1c(CSc2nc3ccccc3s2)nnc1SCC(=O)NCCN1CCOCC1 | 75.6* | 10.5 | 3.5 | -3.1 | -1.3 | 0.9 | 9.8 | 7.7 | 4.7 | 1.2 | 3.9
O=C(O)COc1ccc(C=NNC(=O)C(O)(c2ccccc2)c2ccccc2)cc1 | x | x | x | x | x | 2.3 | x | x | x | x | x
Cc1cc(C)n(-c2nc3ccccc3s2)n1 | 42.2 | 4.7 | -3.4 | 38.9 | 1.8 | 2.3 | x | x | x | x | x
COC(=O)c1cccc2c1-c1ccccc1C2=NNC(N)=O | x | x | x | x | x | 2.9 | x | x | x | x | x
COc1ccc(C2(C)NC(=O)N(CC(=O)Nc3ccc(-c4nc5ccc(C)cc5s4)cc3)C2=O)cc1 (centres undefined) | 3.5 | -410.9 | -24.2 | 5.4 | -51.0 | -360.3 | x | x | x | x | x
O=C(c1cc(-c2ccc(Br)cc2)on1)N1CCCCCC1 | 15.7 | 13.1 | -2.1 | -13.4 | 0.6 | 3.8 | x | x | x | x | x
CCOC(=O)c1sc(NC(=O)c2ccc(OC)cc2)nc1C | 49.7 | -63.3 | -2.0 | 3.9 | -0.5 | -10.0 | x | x | x | x | x
CC(=O)Nc1cccc(-c2csc(Nc3ccc(C)cn3)n2)c1 | 58.2* | -12.5 | 68.9* | 36.3 | 1.7 | 3.6 | 66.1* | 64.3* | 87.3* | 22.4 | 44.2
Cc1ccc(C(=O)N2c3ccccc3CC2C)o1 (centres undefined) | 93.7* | 29.8 | 85.1* | 89.8* | 0.0 | 1.6 | 93.6* | 95.9* | 101.0* | 96.6* | 83.1*
CCCC1SC(=NN=Cc2ccc(OC)cc2)N(Cc2ccc(OC)cc2)C1=O (centres undefined) | x | x | x | x | x | 0.2 | x | x | x | x | x
O=C(Nc1ccc2c(c1)OCCO2)c1ccc(Cl)c(Cl)c1 | 67.3* | 15.5 | 76.7* | 59.1* | 0.4 | 5.7 | 53.1* | 55.3* | 92.7* | 50.7* | 25.9
O=C(Nc1ccc2c(c1)OCO2)c1ccccn1 | 57.1* | 12.3 | 65.6* | 52.7* | 0.5 | 2.5 | 71.3* | 71.0* | 88.1* | 88.7* | 73.2*
COC(=O)CCSc1cc(NCCOC(C)=O)c([N+](=O)[O-])c2nonc12 | 11.8 | 19.6 | 12.1 | -1.2 | -25.3 | 10.7 | x | x | x | x | x
CCN1C(=O)c2cccc3c(S(=O)(=O)Nc4ncccc4C)ccc1c23 | 64.4* | -299.5 | 4.9 | -4.7 | -22.4 | -18.1 | -23.9 | -14.7 | -12.6 | -10.6 | -6.1
CCOC(=O)c1oc2cccc(O)c2c1C | 63.0* | -47.5 | -13.1 | 50.4* | 0.8 | -9.3 | 2.0 | 59.3* | 82.5* | 59.2* | 64.9*
Nc1cccc2c1C(=O)N(CCOc1ccc(F)cc1)C2=O | 54.7* | -320.9 | 68.3* | 48.9 | -27.6 | -125.0 | 54.7* | 48.5 | 84.7* | 53.1* | 4.6
Cc1ccc(C(=O)Nc2ccccc2C(=O)O)cc1S(=O)(=O)Nc1ccccc1 | 0.0 | 5.8 | 62.4* | 32.8 | -3.5 | -1.4 | 55.3* | 52.4* | 73.1* | 32.6 | 62.8*
CCOC(=O)c1c(C)c2c(n1C)CCCC2=NO | x | x | x | x | x | 1.2 | x | x | x | x | x
CN1CC=C2C(C#N)=C(N)C(C#N)(C#N)[C@H](c3ccoc3)[C@H]2C1 | 40.7 | i | 75.9* | 26.8 | -13.7 | -71.7 | 11.7 | 9.7 | 2.5 | -1.7 | -7.2
CN(CCO)c1nc(N)c2c(N)nc3c(c2c1C#N)CC(=O)N3C1CCCC1 | 96.2* | x | 91.3* | 95.9* | x | -73.6 | 10.9 | 9.6 | -7.3 | -2.2 | -0.9
SMILES | SENP7 inh | SENP8 block-1 | SENP6 block | SENP8 block-2 | SENP1 FRET inh | UCH37 DUB inh | SENP8 conf | SENP6 conf | SENP7 conf | Casp3 select | SENP luc ctr
Cc1ccc(-c2cn3nc(-c4ccccc4)c(-c4ccccc4)nc3n2)cc1 | -3.9 | -421.5 | -8.3 | 2.4 | -38.1 | -58.0 | x | x | x | x | x
C/C(=N\Nc1nc2ccccc2s1)c1cccs1 | 83.9* | -19.3 | 60.2* | 75.1* | 4.5 | x | 91.5* | 91.0* | 98.0* | 60.3* | 30.2
COc1ccc(-c2nc3ccccc3c(=O)[nH]2)cc1 | 61.2* | 0.1 | 51.7* | 21.6 | 0.4 | -17.2 | 2.7 | 38.4 | 76.6* | 37.4 | 0.1
O=C(c1cc(-c2cccc(O)c2)on1)N1CCOCC1 | 46.8 | 14.8 | 62.7* | 26.4 | 1.9 | 3.1 | 48.0 | 41.7 | 69.8* | 78.0* | 59.0*
Cc1nc(Nc2ccc3c(c2)OCCO3)c2oc3ccccc3c2n1 | 4.5 | -54.5 | 1.8 | 3.0 | 0.2 | -29.3 | x | x | x | x | x
Nc1ccc(O)c(-c2nc3ccccc3s2)c1 | 2.0 | -34.4 | 18.4 | 5.0 | -26.3 | 4.8 | x | x | x | x | x
Cc1cccc(NC(=O)c2onc3c2CCCC3)n1 | 97.0* | 3.5 | 95.3* | 93.0* | -0.7 | 0.3 | 96.4* | 97.6* | 102.0* | 97.5* | 95.5*
Nc1nn2cc(-c3ccccc3)nc2c2ccccc12 | 68.9* | -402.9 | 33.2 | 56.4* | 3.0 | i | 78.3* | 76.5* | 91.3* | 72.8* | 73.8*
O=C1c2ccc3c4c(ccc(c24)C(=O)N1NC(=O)C(F)(F)F)CC3 | -14.3 | -252.4 | -13.5 | 4.0 | -0.3 | -98.3 | x | x | x | x | x
Nc1ccccc1-c1nc2ccccc2s1 | 59.1* | -436.7 | 76.1* | 54.2* | -115.3 | -209.6 | 60.9* | 83.0* | 96.5* | 55.3* | 44.0
